# Laboratory results reported in ChEMBL document CHEMBL1921692 (J Med Chem, 2011).
# Columns and labels:
# [1] = biological target: Cytochrome P450 2C19 (Homo sapiens, UniProt P33261); test: Inhibition of human CYP2C19; format: ADME
# [2] = biological target: T1, Growth hormone secretagogue receptor type 1 (Homo sapiens, UniProt Q92847); test: Displacement of [125I-His9]-ghrelin from human GRLN receptor by radioligand binding assay
# Outline: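 Competitive binding on isolated membranes expressing GRLN, with 125I-His-9 octanoylated ghrelin as radioligand.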
# [3] = AUC (0 to infinity) in Sprague-Dawley rat at 8 mg/kg, po; format: ADME, organism-based; design: time infinity, dose 8 mg/kg, route oral; settings: plasma
# Outline: (§1)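 Male Sprague−Dawley rats (250 ± 20 g), 3 per compound in a single experiment, gavage 8 mg/kg in physiological saline. Blood taken at 12 time points over 6 h into K3EDTA tubes. Plasma stored at −20 °C, assayed by LC-MS/MS, noncompartmental analysis.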
# [4] = biological target: Cytochrome P450 3A4 (Homo sapiens, UniProt P08684); test: Inhibition of human CYP3A4; format: ADME
# [5] = Dissociation constant, pKa of the compound; format: physicochemical
# [6] = biological target: T1, Growth hormone secretagogue receptor type 1; test: Agonist activity at human GRLN receptor expressed in HEK293 cells assessed as calcium binding by Ca2+ bioluminescence aequorin assay; format: functional, cell-based
# Outline: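 HEK-293 cells expressing human GRLN. Ca2+ bioluminescence read out by aequorin. Duplicate samples, maximum tolerated interassay variability ±10%. Full agonism defined as maximal response >70% of that of octanoylated human ghrelin.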
# [7] = Permeability across mucosal to serosal side in human Caco2 cells; format: ADME, cell-based; settings: Caco-2, read-out: permeability
# [8] = system: Cynomolgus monkey; test: Oral bioavailability in cynomolgus monkey at […]; settings: in vivo
# [9] = biological target: T2, Cytochrome P450 1A2 (Homo sapiens, UniProt P05177); test: Inhibition of human CYP1A2; format: ADME
# T2 sequence (P05177 whole entry): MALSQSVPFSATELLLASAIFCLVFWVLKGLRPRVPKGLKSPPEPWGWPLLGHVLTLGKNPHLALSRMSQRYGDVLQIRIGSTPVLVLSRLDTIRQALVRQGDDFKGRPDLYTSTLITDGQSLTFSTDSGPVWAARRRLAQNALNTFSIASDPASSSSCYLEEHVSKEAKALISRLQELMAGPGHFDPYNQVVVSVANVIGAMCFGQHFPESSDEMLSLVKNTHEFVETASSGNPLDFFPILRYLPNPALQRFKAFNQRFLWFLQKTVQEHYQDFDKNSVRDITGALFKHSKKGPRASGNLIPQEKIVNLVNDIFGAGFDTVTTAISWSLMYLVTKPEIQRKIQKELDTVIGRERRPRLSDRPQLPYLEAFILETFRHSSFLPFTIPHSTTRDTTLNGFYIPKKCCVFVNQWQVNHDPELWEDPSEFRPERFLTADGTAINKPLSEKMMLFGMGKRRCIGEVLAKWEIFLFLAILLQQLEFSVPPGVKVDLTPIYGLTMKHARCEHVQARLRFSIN
# [10] = system: Rattus norvegicus; test: Induction of gastric emptying in overnight-fasted iv dosed Wistar rat measured after 15 mins by […] analysis; format: functional, organism-based, Stomach
# Outline: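 Overnight-fasted male Wistar rats (200 ± 20 g), N = 5 per point. Compound given IV in 9% 2-hydroxypropyl-β-cyclodextrin together with an oral 2% methylcellulose meal containing 0.05% phenol red (2 mL). Sacrifice 15 min later; phenol red left in stomach read at 560 nm. […] Metoclopramide positive control at 10 mg/kg IV.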
# [11] = biological target: Cytochrome P450 2D6 (Homo sapiens, UniProt P10635); test: Inhibition of human CYP2D6; format: ADME
# [12] = Cmax in Sprague-Dawley rat at 8 mg/kg, po; format: ADME, organism-based; design: dose 8 mg/kg, route oral; settings: in vivo; outline: as §1
# [13] = Permeability across serosal to mucosal side human Caco2 cells; format: ADME, cell-based; settings: Caco-2, read-out: permeability
# [14] = system: Salmonella typhimurium; test: Induction of mutagenicity in Salmonella Typhimurium up to 5000 ug/plate by Ames test; format: toxicity, organism-based; settings: salmonella enterica subsp. enterica serovar typhimurium
# Outline: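 Ames test run up to 5000 μg/plate.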
# [15] = system: Cynomolgus monkey; test: AUC (0 to infinity) in cynomolgus monkey at […], po; settings: in vivo
# [16] = Drug metabolism in rat liver microsomes after 15 mins; format: ADME, Microsome; settings: read-out: Drug metabolism
# [17] = Oral bioavailability in Sprague-Dawley rat at 8 mg/kg; settings: in vivo
# [18] = biological target: Cytochrome P450 2C9 (Homo sapiens, UniProt P11712); test: Inhibition of human CYP2C9; format: ADME
# [19] = Drug excretion in Sprague-Dawley rat assessed as unchanged recovery in feces at 6 mg/kg, iv measured after 30 mins; settings: faeces
# [20] = Cmax in cynomolgus monkey at 8 mg/kg, po; format: ADME, organism-based, Macaca fascicularis; design: dose 8 mg/kg, route oral; settings: in vivo
# [21] = biological target: motilin receptor (Homo sapiens) (UniProt O43193); test: Selectivity ratio of EC50 for human motilin receptor to EC50 for human GRLN receptor
# [22] = Clearance in cynomolgus monkey at 0.5 mg/kg, iv; settings: in vivo
# [23] = Elimination half life in Sprague-Dawley rat at 2 m/kg, iv; format: ADME, organism-based; settings: in vivo, read-out: beta t1/2
# [24] = Clearance in Sprague-Dawley rat at 2 m/kg, iv; format: ADME, organism-based; settings: in vivo
# [25] = Volume of distribution at steady state in cynomolgus monkey at 0.5 mg/kg, iv; settings: in vivo, read-out: Vdss
# [26] = Elimination half life in cynomolgus monkey at 0.5 mg/kg, iv; settings: in vivo, read-out: beta t1/2
# [27] = Half life in human liver microsomes; format: ADME, Microsome
# [28] = Volume of distribution at steady state in Sprague-Dawley rat at 2 m/kg, iv; format: ADME, organism-based; settings: in vivo, read-out: Vdss
# T1 sequence (Q92847 whole entry): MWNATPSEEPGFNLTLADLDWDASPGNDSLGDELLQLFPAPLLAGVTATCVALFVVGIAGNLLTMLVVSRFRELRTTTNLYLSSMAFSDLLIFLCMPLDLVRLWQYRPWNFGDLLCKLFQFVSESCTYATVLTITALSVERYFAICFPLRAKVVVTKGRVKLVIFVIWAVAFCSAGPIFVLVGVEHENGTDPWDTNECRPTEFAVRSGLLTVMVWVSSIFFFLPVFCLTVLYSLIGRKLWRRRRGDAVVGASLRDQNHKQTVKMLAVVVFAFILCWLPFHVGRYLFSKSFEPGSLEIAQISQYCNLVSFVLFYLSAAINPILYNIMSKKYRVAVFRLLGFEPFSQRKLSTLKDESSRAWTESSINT
# Cytochrome P450 2C9, sequence (P11712 whole entry): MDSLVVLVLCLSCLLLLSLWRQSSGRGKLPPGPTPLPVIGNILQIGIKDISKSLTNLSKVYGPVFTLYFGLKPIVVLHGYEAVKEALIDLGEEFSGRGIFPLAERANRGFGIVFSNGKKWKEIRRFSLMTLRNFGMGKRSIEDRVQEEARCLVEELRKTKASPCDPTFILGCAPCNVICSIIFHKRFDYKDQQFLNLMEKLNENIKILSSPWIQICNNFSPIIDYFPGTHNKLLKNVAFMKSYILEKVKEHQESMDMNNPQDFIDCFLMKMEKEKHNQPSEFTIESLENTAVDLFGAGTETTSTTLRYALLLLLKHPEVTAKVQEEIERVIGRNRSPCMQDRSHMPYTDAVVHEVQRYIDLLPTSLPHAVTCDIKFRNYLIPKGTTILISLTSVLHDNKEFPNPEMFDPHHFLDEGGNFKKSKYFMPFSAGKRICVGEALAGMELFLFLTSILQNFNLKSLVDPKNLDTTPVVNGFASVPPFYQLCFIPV
# Cytochrome P450 3A4, sequence (P08684 whole entry): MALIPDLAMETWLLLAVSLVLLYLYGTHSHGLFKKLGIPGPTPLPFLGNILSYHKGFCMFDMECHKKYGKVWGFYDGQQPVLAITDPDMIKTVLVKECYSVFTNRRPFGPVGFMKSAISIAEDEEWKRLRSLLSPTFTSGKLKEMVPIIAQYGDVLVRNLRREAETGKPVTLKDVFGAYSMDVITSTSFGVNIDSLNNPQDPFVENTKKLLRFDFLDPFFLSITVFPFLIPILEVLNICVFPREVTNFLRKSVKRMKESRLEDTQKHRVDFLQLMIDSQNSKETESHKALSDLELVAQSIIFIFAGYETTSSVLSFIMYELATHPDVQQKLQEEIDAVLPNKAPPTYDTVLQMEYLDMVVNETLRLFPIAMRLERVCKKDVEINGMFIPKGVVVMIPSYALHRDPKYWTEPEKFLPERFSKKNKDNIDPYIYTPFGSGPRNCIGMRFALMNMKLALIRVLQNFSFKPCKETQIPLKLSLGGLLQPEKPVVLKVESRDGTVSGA
# Cytochrome P450 2D6, sequence (P10635 whole entry): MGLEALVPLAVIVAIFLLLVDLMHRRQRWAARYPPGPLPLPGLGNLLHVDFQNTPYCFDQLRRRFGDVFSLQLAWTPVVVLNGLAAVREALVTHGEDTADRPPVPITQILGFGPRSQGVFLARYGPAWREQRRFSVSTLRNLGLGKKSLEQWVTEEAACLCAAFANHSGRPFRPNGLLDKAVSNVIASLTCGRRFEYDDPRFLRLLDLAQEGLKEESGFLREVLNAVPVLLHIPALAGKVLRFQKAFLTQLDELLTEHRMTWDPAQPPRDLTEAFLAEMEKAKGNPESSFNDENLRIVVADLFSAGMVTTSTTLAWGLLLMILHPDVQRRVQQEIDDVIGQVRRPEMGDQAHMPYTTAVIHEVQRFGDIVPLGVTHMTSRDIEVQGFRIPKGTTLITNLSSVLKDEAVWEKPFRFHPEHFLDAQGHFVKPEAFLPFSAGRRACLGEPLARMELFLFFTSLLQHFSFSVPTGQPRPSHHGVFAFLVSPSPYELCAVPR
# Cytochrome P450 2C19, sequence (P33261 whole entry): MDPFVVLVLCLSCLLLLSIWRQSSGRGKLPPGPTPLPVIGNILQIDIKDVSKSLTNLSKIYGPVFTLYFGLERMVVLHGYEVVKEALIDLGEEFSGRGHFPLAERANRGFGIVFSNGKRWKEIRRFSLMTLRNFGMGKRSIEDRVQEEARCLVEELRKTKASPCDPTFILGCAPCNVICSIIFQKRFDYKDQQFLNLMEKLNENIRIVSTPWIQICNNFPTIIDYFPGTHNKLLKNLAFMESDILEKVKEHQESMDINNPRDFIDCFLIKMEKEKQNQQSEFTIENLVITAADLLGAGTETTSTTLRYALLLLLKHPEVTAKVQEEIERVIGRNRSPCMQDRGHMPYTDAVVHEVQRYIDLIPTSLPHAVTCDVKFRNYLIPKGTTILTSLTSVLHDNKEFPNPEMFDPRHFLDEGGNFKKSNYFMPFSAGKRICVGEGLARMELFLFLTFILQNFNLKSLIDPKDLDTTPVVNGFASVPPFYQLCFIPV
IC50 [1] [µM],Ki [2] [µM],AUC(0-inf) [3] [nM·h],IC50 [4] [µM],EC50 [6] [µM],Papp A→B [7] [nm/s],F [8] [%],IC50 [9] [µM],EC50 [10] [mg/kg],IC50 [11] [µM],Cmax [12] [µM],Papp B→A [13] [nm/s],AUC [15] [µM·min],metabolised at […] [16] [%],bioavailability [17] [%],IC50 [18] [µM],Cmax [20] [µM],SMILES,also measured
> 100,0.016,1370,2.4,0.029,150,24,> 100,0.91,84,0.39,140,75.4,68,24,66,1.4,C[C@@H]1CN[C@@H](C2CC2)C(=O)N(C)[C@H](C)C(=O)N[C@H](Cc2ccc(F)cc2)C(=O)NCCCc2ccccc2O1.Cl.O [ULIMORELIN HYDROCHLORIDE],pKa [5]: 7.17; Activity [14]: Non-toxic; dose excreted at 0.5 h [19]: 95%
–,0.086,–,–,0.134,–,–,–,–,–,–,–,–,–,–,–,–,CCC[C@@H]1NCCOc2ccccc2/C=C/CNC(=O)[C@@H](Cc2ccccc2)NC(=O)CN(C)C1=O,Ratio EC50 [21]: > 100
> 100,0.0026,1660,1.2,0.027,198,7,> 100,1.2,31,0.9,125,10.3,54,36,> 100,0.09,C[C@@H]1C(=O)N[C@H](Cc2ccc(F)cc2)C(=O)NCCCc2ccc(F)cc2OCCN[C@@H](C2CC2)C(=O)N1C,clearance [22]: 1.2 L/h/kg; half-life [23]: 44 min; clearance [24]: 1.68 L/h/kg; Vd [25]: 0.66 L/kg; half-life [26]: 29 min; half-life [27]: 41 min; Vd [28]: 1.8 L/kg
